# b-catenin transl = beta-catenin nuclear translocation modulation; HeLa beta-catenin nuclear translocation, immunofluorescence imaging; nuclear translocation activity, % at 5 µM; actives 0.3% (n = 190,000); AID 1665;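 active means nuclear translocation activity above 50% at 5 µM, with a well cell count of 50 or more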;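 further: per-cell ratio of nuclear to cytoplasmic median beta-catenin stain intensity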
#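 test system = HeLa cells, endogenous beta-catenin | dosing = single 5 µM dose plus 0.02–20 µM confirmation series | times = compound treatment 24 h, 37°C, 5% CO2 | technique = beta-catenin immunofluorescence imaging with DAPI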
# IEC-6 cytotox = kills IEC-6 intestinal cells in KLF5 counter-screen; actives 0.78% (n = 290,000); inhibition, % at 5 µM; IEC-6 cytotoxicity, luminescence viability; in the data active means inhibition above about 22%
# Ba/F3 V617F tox = lowers viability of Ba/F3 cells expressing EpoR and JAK2V617F; ATP luminescence; inhibition, % at 5.6 µM; actives 1.1% (n = 220,000);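 active means inhibition above the campaign mean plus 3 SD over all tested compounds, cut at about 24% in these data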;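 further: cytokine-independent growth of Ba/F3 cells driven by EpoR plus mutant JAK2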
# MT stabilizer = stabilizes microtubules in HeLa cells; actives 0.83% (n = 200,000); % tubulin-high responders, % at 10 µM; AID 2205; HeLa tubulin immunostaining HCS, 24 h; share of cells brighter than vehicle mean+2SD;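 active means plate Z-score above 3 for both tubulin-high and condensed-nucleus cell shares, with cell loss under 80%, at 10 µM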;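 further: anti alpha tubulin signal scored within the nucleus-defined area of each cell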
# APP 5UTR inh = APP translation inhibition | actives 0.82% (n = 190,000) | SH-SY5Y APP 5'UTR-luciferase reporter, luminescence | inhibition, % at 2 µM;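 active means inhibition above a set limit, derived from the sample mean plus 3 SD, cut at about 45% in these data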
# BaF3 parental = reduces parental Ba/F3 cell viability, JAK2V617F counter-screen | actives 1.1% (n = 220,000) | CellTiter-Glo ATP luminescence | AID 1486 | inhibition, % at 5.6 µM;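 active means inhibition above a per-campaign cutoff, the mean inhibition of all tested compounds plus 3 SD, cut at about 27% in these data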
# Numbers stand for hits; – = inactive; · = not tested or not shown. A selection: hits, their analogues and other compounds. The true share with any hit is near 2.2%.
SMILES,b-catenin transl,IEC-6 cytotox,Ba/F3 V617F tox,MT stabilizer,APP 5UTR inh,BaF3 parental
COc1ccc(NC(=S)N2CCN(c3ncccn3)CC2)cc1,–,–,–,–,–,–
OC(COCC1CC=CCC1)Cn1cnc2ccccc21 (centres undefined),·,–,–,–,–,–
N#CC1=C(N)OC2=C(CCc3ccccc32)C1c1ccccc1Cl (centres undefined),–,–,–,18,94,–
COc1ccc2oc(=Nc3cccc(F)c3)c(C(N)=O)cc2c1,61,–,–,–,–,–
CCC(C)(C)c1ccc(OCCCC[n+]2ccccc2)c(C(C)(C)CC)c1,·,–,100,–,–,85
Cc1ccc(C(=O)n2c3ccccc3c3ccccc32)cc1,96,–,–,44,–,–
C=CCn1cnc2c(oc3ccccc32)c1=O,·,–,·,·,·,·
CNC1=C(N(C(C)=O)c2ccc(Br)cc2)C(=O)c2ccccc2C1=O,–,–,100.5,–,55.0,101.7
COc1ccc(-c2csc(NC(=S)NC(=O)/C=C/c3ccco3)n2)cc1OC,52,–,–,–,75,–
Cn1cc(CN2C[C@H]3CC[C@H]2C3)c(-c2ccccc2F)n1,–,–,55,–,–,31
COc1ccc(Nc2nc(-c3cc4cccc(OC)c4oc3=O)cs2)cc1,–,–,–,–,–,–
Cc1ccc(C(=O)N/N=C/c2ccoc2)cc1C,·,–,·,·,·,·
COc1cccc(/C=N/NC(=O)c2cc3c(OC)cccc3[nH]2)c1O,–,–,–,–,45,–
O=C(/C=C/c1ccccc1)NNC(=O)c1cccs1,–,–,24,–,–,41
O=C(COc1ccccc1Cl)NC(=S)Nc1ccccc1N1CCCC1,·,–,·,·,·,·
COc1ccc(/C=N/Nc2nc(-c3cccnc3)nc3ccccc23)c(OC)c1,–,–,–,·,·,–
O=C(Nc1ccc(NC(=O)c2ccccc2Cl)nc1)c1ccncc1,–,–,–,–,–,90
O=C(CSc1nc(-c2ccco2)cc(C(F)(F)F)n1)Nc1ccccc1C(F)(F)F,–,–,–,–,–,–
CCOc1ccc(/C=N/NC(=O)c2c(C)n(C)c3ccc(OC)cc23)cc1,–,–,–,17,–,–
CCN(CC)S(=O)(=O)c1ccc2[nH]cc(C(=O)NCCC3=CCCCC3)c(=O)c2c1,–,–,–,33,–,–
COc1cc(C2C=C(c3cccs3)Nc3ncnn32)cc(OC)c1OC (centres undefined),119,–,–,–,–,–
CC1(C)N=C(N)NC(Nc2ccccc2)=N1,–,–,94.3,–,–,98.5
Nc1nnn(CC(=O)N/N=C/c2cccc3ccccc23)n1,–,–,–,–,62,–
Cc1ccc(C(C)C)c(OCc2ccc(C(=O)N/N=C/c3ccc(O)c(O)c3)cc2)c1,·,–,39,–,50,78
CC(=O)Nc1ccc2[nH]c(C)cc(=O)c2c1,·,–,–,–,–,–
SMILES,b-catenin transl,IEC-6 cytotox,Ba/F3 V617F tox,MT stabilizer,APP 5UTR inh,BaF3 parental
O=S1(=O)Nc2c(ccc3cccnc23)-c2ccccc21,–,67,–,–,60,–
COC(=O)N/N=C/c1ccccc1OCc1ccccc1,–,–,–,–,–,–
Cc1nc2ccc(NC(=O)c3cc(S(=O)(=O)N(C)c4ccccc4)ccc3Cl)cc2s1,–,–,43,–,–,49
Cc1nc2c(-c3ccccc3)c(C)[nH]n2c(=O)c1Cc1ccccc1,–,–,–,–,–,–
CN1CCN(CCCC(=O)c2ccc(F)cc2)CC1,–,–,–,–,–,92
Cc1ccccc1Cc1c(C)nc2nc(SCC(=O)NCc3ccco3)nn2c1C,–,–,–,–,–,–
Cc1ccc(NCc2ccc(C)s2)cc1,·,–,·,·,·,·
O=C1NCCN/C1=C\C(=O)c1ccc(Br)cc1,–,–,–,·,·,–
C[n+]1ccccc1COc1ccc(C(C)(C)C)cc1,·,–,72.6,–,–,67.8
C=CCCC(=O)Nc1nc(C)c(-c2csc(Nc3cc(OC)ccc3OC)n2)s1,70.2,–,33.6,31.0,53.1,58.6
COc1ccc(-c2cc(C)no2)cc1S(=O)(=O)N1CCN(c2cccc(C)c2)C(C)C1 (centres undefined),·,–,·,·,·,·
Cc1ccc(-n2c(-c3ccco3)n[nH]c2=S)cc1,–,–,–,–,–,–

# Source: PubChem BioAssay
